# Legend:
# Mus musculus [1] = assay: Biodistribution in adrenal gland of mouse assessed per organ at 8 to 11 x 10^-8 mol, iv measured after 120 mins; assay type: ADME, organism-based; conditions: in vivo, 2 h
# Method in brief: (§1)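 [131I]- or [123I]-6-iododopamine in water or saline, used within 30 min of preparation. Injected iv at 8-11 × 10^-8 mol/mouse. Mice killed by ether overdose at 5-240 min; 3-10 mice per time point. Tissue radioactivity expressed as % dose/organ ± SD.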
# Kidney [2] = assay: Biodistribution in kidney of mouse assessed per organ at 8 to 11 x 10^-8 mol, iv measured after 60 mins; assay type: ADME, organism-based; conditions: in vivo, 1 h; method in brief: as §1
# Kidney [3] = assay: Biodistribution in kidney of mouse assessed per organ at 8 to 11 x 10^-8 mol, iv measured after 240 mins; assay type: ADME, organism-based; conditions: in vivo, 4 h; method in brief: as §1
# [4] = Biodistribution in adrenal medulla of mongrel dog assessed per organ at 1.29 x 10^-6 mol, iv measured after 2 hrs; assay type: ADME, organism-based, Canis lupus familiaris; conditions: in vivo
# Method in brief: (§2)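 Radioiodinated ([123I] or [131I]) 6-iododopamine in water or saline, used within 30 min of preparation. Given iv at 1.29 × 10^-6 mol/dog; one dog per time point, killed at 2 or 24 h. Large organs counted as three samples and averaged; adrenals and thyroid taken intact and counted. Expressed as % dose/organ.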
# Mus musculus [5] = assay: Biodistribution in adrenal gland of mouse assessed per organ at 8 to 11 x 10^-8 mol, iv measured after 240 mins; assay type: ADME, organism-based; conditions: in vivo, 4 h; method in brief: as §1
# [6] = Biodistribution in kidney of mongrel dog assessed per organ at 1.29 x 10^-6 mol, iv measured after 24 hrs; assay type: ADME, organism-based, Canis lupus familiaris; conditions: in vivo; method in brief: as §2
# [7] = Biodistribution in thyroid gland of mongrel dog assessed per organ at 1.29 x 10^-6 mol, iv measured after 24 hrs; assay type: ADME, organism-based, Canis lupus familiaris; conditions: in vivo
# Method in brief: (§3)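 Radioiodine-labelled tracer given at 1.29 × 10^-6 mol/dog. One dog per time point, killed at 2 or 24 h. Thyroids and other small organs were taken intact and counted. Large organs were sampled three times and averaged. Result given as % dose/organ.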
# Liver [8] = assay: Biodistribution in liver of mouse assessed per organ at 8 to 11 x 10^-8 mol, iv measured after 60 mins; assay type: ADME, organism-based; conditions: in vivo, 1 h; method in brief: as §1
# Liver [9] = assay: Biodistribution in liver of mouse assessed per organ at 8 to 11 x 10^-8 mol, iv measured after 240 mins; assay type: ADME, organism-based; conditions: in vivo, 4 h; method in brief: as §1
# Kidney [10] = assay: Biodistribution in kidney of mouse assessed per organ at 8 to 11 x 10^-8 mol, iv measured after 5 mins; assay type: ADME, organism-based; conditions: in vivo; method in brief: as §1
# Liver [11] = assay: Biodistribution in liver of mouse assessed per organ at 8 to 11 x 10^-8 mol, iv measured after 120 mins; assay type: ADME, organism-based; conditions: in vivo, 2 h; method in brief: as §1
# Mus musculus [12] = assay: Biodistribution in thyroid gland of mouse assessed per organ at 8 to 11 x 10^-8 mol, iv measured after 15 mins; assay type: ADME, organism-based; conditions: in vivo, 0.25 h
# Method in brief: (§4)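 Tracer labelled with either 123I or 131I, in water or saline, used within 30 min of preparation. Mice dosed iv at 8-11 × 10^-8 mol/mouse and killed by ether overdose. Organs counted as % dose/organ ± SD, n = 3-10 mice per time point.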
# Mus musculus [13] = assay: Biodistribution in adrenal gland of mouse assessed per organ at 8 to 11 x 10^-8 mol, iv measured after 5 mins; assay type: ADME, organism-based; conditions: in vivo; method in brief: as §1
# Mus musculus [14] = assay: Biodistribution in thyroid gland of mouse assessed per organ at 8 to 11 x 10^-8 mol, iv measured after 120 mins; assay type: ADME, organism-based; conditions: in vivo, 2 h; method in brief: as §4
# Mus musculus [15] = assay: Biodistribution in thyroid gland of mouse assessed per organ at 8 to 11 x 10^-8 mol, iv measured after 5 mins; assay type: ADME, organism-based; conditions: in vivo; method in brief: as §4
# Mus musculus [16] = assay: Biodistribution in thyroid gland of mouse assessed per organ at 8 to 11 x 10^-8 mol, iv measured after 30 mins; assay type: ADME, organism-based; conditions: in vivo, 0.5 h; method in brief: as §4
# Kidney [17] = assay: Biodistribution in kidney of mouse assessed per organ at 8 to 11 x 10^-8 mol, iv measured after 30 mins; assay type: ADME, organism-based; conditions: in vivo, 0.5 h; method in brief: as §1
# [18] = Biodistribution in adrenal medulla of mongrel dog assessed per organ at 1.29 x 10^-6 mol, iv measured after 24 hrs; assay type: ADME, organism-based, Canis lupus familiaris; conditions: in vivo; method in brief: as §2
# Liver [19] = assay: Biodistribution in liver of mongrel dog assessed per organ at 1.29 x 10^-6 mol, iv measured after 2 hrs; assay type: ADME, organism-based, Canis lupus familiaris; conditions: in vivo; method in brief: as §2
# Mus musculus [20] = assay: Biodistribution in adrenal gland of mouse assessed per organ at 8 to 11 x 10^-8 mol, iv measured after 60 mins; assay type: ADME, organism-based; conditions: in vivo, 1 h; method in brief: as §1
# Mus musculus [21] = assay: Biodistribution in thyroid gland of mouse assessed per organ at 8 to 11 x 10^-8 mol, iv measured after 60 mins; assay type: ADME, organism-based; conditions: in vivo, 1 h; method in brief: as §4
# [22] = Biodistribution in adrenal cortex of mongrel dog assessed per organ at 1.29 x 10^-6 mol, iv measured after 24 hrs; assay type: ADME, organism-based, Canis lupus familiaris; conditions: in vivo; method in brief: as §2
# [23] = Biodistribution in thyroid gland of mongrel dog assessed per organ at 1.29 x 10^-6 mol, iv measured after 2 hrs; assay type: ADME, organism-based, Canis lupus familiaris; conditions: in vivo; method in brief: as §3
# Mus musculus [24] = assay: Biodistribution in adrenal gland of mouse assessed per organ at 8 to 11 x 10^-8 mol, iv measured after 30 mins; assay type: ADME, organism-based; conditions: in vivo, 0.5 h; method in brief: as §1
# Kidney [25] = assay: Biodistribution in kidney of mouse assessed per organ at 8 to 11 x 10^-8 mol, iv measured after 120 mins; assay type: ADME, organism-based; conditions: in vivo, 2 h; method in brief: as §1
# Kidney [26] = assay: Biodistribution in kidney of mouse assessed per organ at 8 to 11 x 10^-8 mol, iv measured after 15 mins; assay type: ADME, organism-based; conditions: in vivo, 0.25 h; method in brief: as §1
# Mus musculus [27] = assay: Biodistribution in adrenal gland of mouse assessed per organ at 8 to 11 x 10^-8 mol, iv measured after 15 mins; assay type: ADME, organism-based; conditions: in vivo, 0.25 h; method in brief: as §1
# Liver [28] = assay: Biodistribution in liver of mouse assessed per organ at 8 to 11 x 10^-8 mol, iv measured after 15 mins; assay type: ADME, organism-based; conditions: in vivo, 0.25 h; method in brief: as §1
# [29] = Biodistribution in adrenal cortex of mongrel dog assessed per organ at 1.29 x 10^-6 mol, iv measured after 2 hrs; assay type: ADME, organism-based, Canis lupus familiaris; conditions: in vivo; method in brief: as §2
# [30] = Biodistribution in kidney of mongrel dog assessed per organ at 1.29 x 10^-6 mol, iv measured after 2 hrs; assay type: ADME, organism-based, Canis lupus familiaris; conditions: in vivo; method in brief: as §2
# Mus musculus [31] = assay: Biodistribution in thyroid gland of mouse assessed per organ at 8 to 11 x 10^-8 mol, iv measured after 240 mins; assay type: ADME, organism-based; conditions: in vivo, 4 h; method in brief: as §4
# Liver [32] = assay: Biodistribution in liver of mouse assessed per organ at 8 to 11 x 10^-8 mol, iv measured after 30 mins; assay type: ADME, organism-based; conditions: in vivo, 0.5 h; method in brief: as §1
# Liver [33] = assay: Biodistribution in liver of mongrel dog assessed per organ at 1.29 x 10^-6 mol, iv measured after 24 hrs; assay type: ADME, organism-based, Canis lupus familiaris; conditions: in vivo; method in brief: as §2
# Liver [34] = assay: Biodistribution in liver of mouse assessed per organ at 8 to 11 x 10^-8 mol, iv measured after 5 mins; assay type: ADME, organism-based; conditions: in vivo; method in brief: as §1
smiles,measurement,setting,value
Br.NCCc1cc(O)c(O)cc1[123I],Drug uptake,Mus musculus [1],0.02 %ID
same,Drug uptake,Kidney [2],1 %ID
same,Drug uptake,Kidney [3],0.79 %ID
same,Drug uptake,[4],0.0062 %ID
same,Drug uptake,Mus musculus [5],0.012 %ID
same,Drug uptake,[6],0.075 %ID
same,Drug uptake,[7],0.48 %ID
same,Drug uptake,Liver [8],1.04 %ID
same,Drug uptake,Liver [9],0.94 %ID
same,Drug uptake,Kidney [10],8.03 %ID
same,Drug uptake,Liver [11],0.84 %ID
same,Drug uptake,Mus musculus [12],0.067 %ID
same,Drug uptake,Mus musculus [13],0.03 %ID
same,Drug uptake,Mus musculus [14],0.176 %ID
same,Drug uptake,Mus musculus [15],0.094 %ID
same,Drug uptake,Mus musculus [16],0.084 %ID
same,Drug uptake,Kidney [17],1.69 %ID
same,Drug uptake,[18],0.0021 %ID
same,Drug uptake,Liver [19],2.24 %ID
same,Drug uptake,Mus musculus [20],0.0087 %ID
same,Drug uptake,Mus musculus [21],0.066 %ID
same,Drug uptake,[22],0.0104 %ID
same,Drug uptake,[23],0.026 %ID
same,Drug uptake,Mus musculus [24],0.014 %ID
same,Drug uptake,Kidney [25],0.78 %ID
same,Drug uptake,Kidney [26],3.44 %ID
same,Drug uptake,Mus musculus [27],0.015 %ID
same,Drug uptake,Liver [28],3.64 %ID
same,Drug uptake,[29],0.0092 %ID
same,Drug uptake,[30],0.77 %ID
same,Drug uptake,Mus musculus [31],0.158 %ID
same,Drug uptake,Liver [32],2.4 %ID
same,Drug uptake,Liver [33],0.48 %ID
same,Drug uptake,Liver [34],7.1 %ID

# — ChEMBL document CHEMBL3271970, “Radiopharmaceuticals. 16. Halogenated dopamine analogs. Synthesis and radiolabeling of 6-iododopamine and tissue distribution studies in animals” (J Med Chem, 1976)
